IC50 data for 4 compounds are collected here from ChEMBL document CHEMBL1128319, “Cyclosporin analogs modified in the 3,7,8-positions: substituent effects on peptidylprolyl isomerase inhibition and immunosuppressive activity are nonadditive” (J Med Chem, 1995).

Test [1] concerns Jurkat. As to the kind of experiment: The compound was tested in vitro for inhibition of IL-2 release stimulated with PMA/ionomycin by Jurkat cells. The conditions noted are these: Homo sapiens. Format: functional, cell-based. The gist of the method: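 Jurkat cells at 2 × 10⁵/mL in RPMI-10 (10% heat-inactivated calf serum) with serial compound dilutions, stimulated with PMA 1000 ng/mL plus ionomycin 125 ng/mL, incubated overnight. IL-2 in supernatants quantified by ELISA.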

The species entered for test [2] is Mus musculus. As to the kind of experiment: The compound was tested in vitro for inhibition of proliferation in BDF1 mouse spleen cells stimulated with concanavalin A (ConA). Format: functional. Put shortly:
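BDF1 mouse spleen cells, 5 × 10⁶/mL in RPMI-10, given compound dilutions and Con A 5 μg/mL. Cultured 72 h at 37 °C, 5% CO₂, with [³H]thymidine 0.5 μCi over the last 16 h. Incorporated radioactivity counted by scintillation. Quadruplicate means used; viability checked by trypan blue. IC50 derived.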

Take `C/C=C/CC(C)C(O)[C@H]1C(=O)N[C@@H](CC)C(=O)N(C)[C@H](C)C(=O)N(C)[C@@H](CC(C)C)C(=O)N[C@@H](C(C)C)C(=O)N(C)[C@@H](CC(C)C)C(=O)N[C@@H](Cc2ccccc2)C(=O)N[C@H](C)C(=O)N(C)[C@@H](CC(C)C)C(=O)N(C)[C@@H](CC(C)C)C(=O)N(C)[C@@H](C(C)C)C(=O)N1C` (some centres not stated): the IC50 (as a rule, the concentration that gives 50% inhibition) in test [1] was determined as 62 nM; in test [2], 142 nM.
`C/C=C/CC(C)[C@@H](O)[C@H]1C(=O)N[C@@H](CC)C(=O)N(C)CC(=O)N(C)[C@@H](CC(C)C)C(=O)N[C@@H](C(C)C)C(=O)N(C)[C@@H](CC(C)C)C(=O)N[C@@H](Cc2ccccc2)C(=O)N[C@H](CO)C(=O)N(C)[C@@H](CC(C)C)C(=O)N(C)[C@@H](CC(C)C)C(=O)N(C)[C@@H](C(C)C)C(=O)N1C` (some centres not stated): the IC50 is 21 nM in test [1] and 105 nM in test [2].
As to `C/C=C/CC(C)[C@@H](O)[C@H]1C(=O)N[C@@H](CC)C(=O)N(C)CC(=O)N(C)[C@@H](CC(C)C)C(=O)N[C@@H](C(C)C)C(=O)N(C)[C@@H](CC(C)C)C(=O)N[C@@H](Cc2ccccc2)C(=O)N[C@H](C)C(=O)N(C)[C@@H](CC(C)C)C(=O)N(C)[C@@H](CC(C)C)C(=O)N(C)[C@@H](C(C)C)C(=O)N1C` (some centres not stated), the IC50 was 107 nM in test [1] and 248 nM in test [2].
In test [1], `C/C=C/C[C@@H](C)[C@@H](O)[C@H]1C(=O)N[C@@H](CC)C(=O)N(C)CC(=O)N(C)[C@@H](CC(C)C)C(=O)N[C@@H](C(C)C)C(=O)N(C)C(CC(C)C)C(=O)N[C@@H](C)C(=O)N[C@H](C)C(=O)N(C)C(CC(C)C)C(=O)N(C)[C@@H](CC(C)C)C(=O)N(C)C(C(C)C)C(=O)N1C` (single isomer, unassigned) [CYCLOSPORINE] came in with an IC50 of 12 nM.
